According to ChEMBL document CHEMBL1156395, “Cytotoxic polyacetylenic alcohols from the marine sponge Petrosia species” (2001):
Converted amounts (≈) assume the structure as drawn.

What was measured:
A549 = assay: Cytotoxicity against human A549 cells; type: functional; details: read-out: ED50 (the source's name)
SK-OV-3 = assay: Cytotoxicity against human SKOV3 cells; type: functional; details: read-out: ED50 (the source's name)
SK-MEL-2 = assay: Cytotoxicity against human SK-MEL-2 cells; type: functional; details: read-out: ED50 (the source's name)
XF498 = assay: Cytotoxicity against human XF498 cells; type: functional; details: read-out: ED50 (the source's name)
HCT-15 = assay: Cytotoxicity against human HCT15 cells; type: functional; details: read-out: ED50 (the source's name)
Nucleic Acid [1] = assay: Inhibition of SV40 DNA replication at 20 uM; type: nucleic-acid assay; details: Betapolyomavirus macacae
Method in brief: (§1)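 Cell-free SV40 origin (pUC) plasmid replication in 40 mM creatine phosphate-di-Tris pH 7.7 with creatine kinase, 7 mM MgCl2, 0.5 mM DTT, 4 mM ATP, 200 µM UTP/GTP/CTP, 100 µM dATP/dGTP/dCTP, 25 µM [3H]dTTP, 0.6 µg SV40 T-Ag and replication proteins. Incubation 90 min at 37 °C; acid-insoluble radioactivity counted. Products checked with [α-32P]dATP on agarose gel.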

Nucleic Acid [2] = assay: Inhibition of SV40 DNA replication at 40 uM; type: nucleic-acid assay; details: Betapolyomavirus macacae; method in brief: as §1

| SMILES | EC50 (A549) [µg/mL] | EC50 (SK-OV-3) [µg/mL] | EC50 (SK-MEL-2) [µg/mL] | EC50 (XF498) [µg/mL] | EC50 (HCT-15) [µg/mL] | inhibition (Nucleic Acid [1]) [%] | inhibition (Nucleic Acid [2]) [%] |
| --- | --- | --- | --- | --- | --- | --- | --- |
| C#C/C=C\CCCCCCCCCCCCCCCC/C=C\CCCC/C=C\CCCCC#C[C@@H](O)C#CCCCCCC/C=C/[C@H](O)C#C | 5.2 (≈ 7.61 µM) | 5.1 (≈ 7.47 µM) | 1.6 (≈ 2.34 µM) | 5.8 (≈ 8.49 µM) | 3.9 (≈ 5.71 µM) | 21 | 38 |
| C#C/C=C\CCCCCCCCCCCCC/C=C/C(O)CCCC/C=C\CCCCC#C[C@H](O)C#CCCCCCC/C=C/[C@H](O)C#C (stereo not given in full) | 4 (≈ 5.96 µM) | 1.2 (≈ 1.79 µM) | 0.5 (≈ 0.745 µM) | 3.5 (≈ 5.22 µM) | 1.4 (≈ 2.09 µM) | 8 | 55 |
| C#C/C=C\CCCCCCCCCCCCCCC(O)/C=C/CCC/C=C\CCCCC#C[C@H](O)C#CCCCCCC/C=C/[C@H](O)C#C (stereo not given in full) | 4 (≈ 5.96 µM) | 1.2 (≈ 1.79 µM) | 0.5 (≈ 0.745 µM) | 3.5 (≈ 5.22 µM) | 1.4 (≈ 2.09 µM) | 8 | 55 |
| C#CCCCCCCCCCCCCCCCCC/C=C\CCCC/C=C\CCCCC#C[C@@H](O)C#CCCCCCCCC[C@@H](O)C#C [PETROTETRAYNDIOL F] | 3.7 (≈ 5.5 µM) | 3.8 (≈ 5.65 µM) | 1.1 (≈ 1.63 µM) | 4.3 (≈ 6.39 µM) | 3.4 (≈ 5.05 µM) | 16 | 48 |
| C#C/C=C\CCCCCCCCCCCCCC/C=C\CCCCC(O)/C=C/CCCC#C[C@H](O)C#CCCCCCC/C=C/[C@H](O)C#C (stereo not given in full) | 10 (≈ 14.9 µM) | 1.8 (≈ 2.68 µM) | 1.3 (≈ 1.94 µM) | 4.7 (≈ 7 µM) | 4 (≈ 5.96 µM) | 9 | 36 |
